Only some compounds are listed: those with a hit (about 2.9% of all), similar ones and a draw of the others.
SIRT5 inh = SIRT5 desuccinylase inhibitors, primary screen, biochemical, fluorescence imaging, single point, set 5. Purified SirT5, succinyl-peptide AMC, trypsin-coupled fluorescence. 330,000 tested, 1.1% active. inhibition, % at 15 µM. AID 652115, 2013; in the data active = inhibition above about 15%; inconclusive = no clear call, values can overlap the other calls
E-selectin induc = E-selectin induction in HUVECs, primary screen, imaging, HUVEC, immunofluorescence imaging, single point; AID 686992, 2013; 260,000 tested, 0.37% active; normalized: neutral wells 0, TNF-alpha wells 100; activation, % at 7.58 µM;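 active = mean E-selectin-positive cell signal at least 10% of the positive control, reached in at least 60% of replicates, without over 20% cell loss; inconclusive = no rule given, readout overlaps actives, possibly toxicity-flagged; inactive = the rest, including those meeting only one limit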
Target sequence (P16581 whole entry, looked up): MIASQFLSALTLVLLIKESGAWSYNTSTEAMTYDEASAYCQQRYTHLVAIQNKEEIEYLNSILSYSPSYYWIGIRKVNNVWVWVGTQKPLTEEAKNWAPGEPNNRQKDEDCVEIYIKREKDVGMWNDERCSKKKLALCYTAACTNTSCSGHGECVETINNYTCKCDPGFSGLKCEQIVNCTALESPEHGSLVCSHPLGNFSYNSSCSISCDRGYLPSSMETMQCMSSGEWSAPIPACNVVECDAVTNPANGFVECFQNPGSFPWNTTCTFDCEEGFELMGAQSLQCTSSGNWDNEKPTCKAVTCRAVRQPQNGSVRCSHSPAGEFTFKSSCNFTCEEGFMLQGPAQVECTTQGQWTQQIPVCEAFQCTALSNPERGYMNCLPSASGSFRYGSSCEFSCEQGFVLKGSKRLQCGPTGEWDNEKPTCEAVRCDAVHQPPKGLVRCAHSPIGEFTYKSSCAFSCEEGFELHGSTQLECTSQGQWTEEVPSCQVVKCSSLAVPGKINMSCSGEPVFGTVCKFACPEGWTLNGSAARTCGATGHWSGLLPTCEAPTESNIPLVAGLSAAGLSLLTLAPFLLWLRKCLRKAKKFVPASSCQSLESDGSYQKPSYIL
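material = human umbilical vein endothelial cells (HUVEC), E-selectin induction | quantity = 3,000 cells/well | medium = EGM-2 growth medium on 0.1% gelatin-coated wells | technique = immunofluorescence imaging | read-out basis = % PE-positive cells | control set = TNF-alpha positive control, DMSO neutral control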
DENV2 CPE = inhibitors of DENV2 cytopathic effect, primary screen, cell-based, plate reader, single concentration; DENV2-infected cells, cytopathic effect rescue; CPE inhibition, % at 9.99 µM; 350,000 tested, 1.7% active; in the data active = CPE inhibition above about 20%, passing the limit was not always enough; inconclusive = no clear call, values can overlap the other calls; tested in BHK-21 cells
Large screens that a line does not name were inactive.

COCC#Cc1cnc2c(c1)C(=O)N([C@@H](C)CO)C[C@@H](C)[C@@H](CN(C)C(=O)c1ccc(F)cc1)O2	SIRT5 inh 31.2
COCCCNS(=O)(=O)c1ccc(Cl)c(C(F)(F)F)c1	none (no result: E-selectin induc, DENV2 CPE)
O=C(c1ccc(F)cc1)N1CC(=O)N2[C@H](CO)[C@@H](c3ccc(C4=CCCC4)cc3)[C@H]2C1	none
CCCNC(=O)C[C@H]1C[C@@H]2c3cc(NC(=O)NC4CCCCC4)ccc3O[C@@H]2[C@H](CO)O1	none
CCc1c(C(=O)Nc2cc(C(=O)OC)ccc2C)csc1C	DENV2 CPE 88
OC[C@H]1CC[C@@H]2O[C@H](CCc3ccc(C#CCc4ccccc4)cc3)[C@@H](n3cc(-c4ccccc4)nn3)C[C@@H]2O1	none (no result: SIRT5 inh, E-selectin induc)
COc1ccc(CN(C)C[C@H]2OCCCC[C@H](C)Oc3ccc(NC(=O)CCC(F)(F)F)cc3C(=O)N([C@H](C)CO)C[C@H]2C)cc1	none
CC#C[C@@H](CC)c1ccc2ccn(C)c2c1	DENV2 CPE 57.9
CCN(CC)C(=O)n1nc(C)c(CN2C(=O)c3ccccc3C2=O)c1C	none (no result: E-selectin induc, DENV2 CPE)
O=C(c1ccncc1)N1C[C@H]2[C@@H](c3ccccc31)[C@H](CO)N2C(=O)c1ccccc1F	DENV2 CPE 43.4
O=C(N[C@@H]1CC[C@H](CCn2cc(C3(O)CCCC3)nn2)O[C@H]1CO)c1ccccc1F	none
CCOc1ccc(NC(=O)c2nn(C)c(C(=O)Nc3ccc(OCC)cc3)c2[N+](=O)[O-])cc1	DENV2 CPE 34.3
COCC(=O)N1CC2(C1)[C@H](c1ccccc1)[C@H](CO)N2C(=O)c1cccnc1	none
COc1ccccc1CNS(=O)(=O)c1cccs1	SIRT5 inh 88.7 (no result: E-selectin induc)
N#Cc1ccccc1OCC(=O)Nc1ccc2c(c1)OCCCO2	none (no result: E-selectin induc)
CCc1nn(CCCC(=O)NCc2ccc(OC(C)C)cc2)c(=O)c2cc3occc3n12	none (no result: E-selectin induc)
COc1ccc(-c2nc3c4ccccc4ccn3c2Cc2cccc(Cl)c2)cc1OC	DENV2 CPE 75.8
CCNc1nc(NC(C)(C)C)nc(Oc2ccc(=O)n(-c3ccccc3)n2)n1	E-selectin induc 43
CCCc1nn(-c2cc(Cl)ccc2OC)c2c1C(=O)CCC2	none
CCCCNC(=O)N1CCN(c2ccccc2OCC)CC1	E-selectin induc 87.9
Cc1noc(C)c1S(=O)(=O)Nc1ccc2c(c1)CC(=O)N([C@H](C)CO)C[C@H](C)[C@@H](CN(C)S(=O)(=O)c1cn(C)cn1)O2	none
CO[C@@H]1CN(C)C(=O)c2ccc(NS(=O)(=O)c3cccc(F)c3)cc2OC[C@H](C)N(Cc2cc(F)ccc2F)C[C@@H]1C	DENV2 CPE 28.3 (no result: SIRT5 inh)
C[C@H]1CCCCO[C@H](CN(C)Cc2ccc(C(F)(F)F)cc2)[C@@H](C)CN([C@@H](C)CO)C(=O)c2cc(NS(=O)(=O)c3cccs3)ccc2O1	SIRT5 inh 15.7
C[C@H]1CN([C@@H](C)CO)C(=O)Cc2cc(NC(=O)Nc3ccc4c(c3)OCO4)ccc2O[C@@H]1CN(C)C	E-selectin induc 232.9
CCN(C(=O)CN1CCCCC1C)c1c(N)n(Cc2ccccc2)c(=O)[nH]c1=O (centres undefined)	none (no result: E-selectin induc)
C[C@H]1CCCCO[C@@H](CN(C)Cc2ccc(C(=O)O)cc2)[C@@H](C)CN([C@@H](C)CO)C(=O)c2cc(NC(=O)c3ccccc3)ccc2O1	none
Cc1noc(C)c1NC(=O)N(C)C[C@@H]1OCCCC[C@H](C)Oc2ccc(NC(=O)NC(C)C)cc2C(=O)N([C@@H](C)CO)C[C@H]1C	none
C[C@H]1CN([C@@H](C)CO)S(=O)(=O)c2ccc(/C=C/c3ccccc3)cc2O[C@H]1CN(C)C(=O)Nc1cc(F)ccc1F	SIRT5 inh 22.3
COc1ccc(CN(C)C[C@H]2Oc3ccc(NC(=O)CCCCCC(=O)Nc4ccccc4N)cc3CC(=O)N([C@@H](C)CO)C[C@H]2C)cc1	none (no result: SIRT5 inh)
O=C(NC(=S)Nc1ccc(S(=O)(=O)Nc2nccs2)cc1)c1cccc(F)c1	none (no result: E-selectin induc)
COCC(=O)Nc1ccc2c(c1)[C@H]1C[C@H](CC(=O)OC)O[C@H](CO)[C@H]1O2	none (no result: SIRT5 inh)
COc1cc2c(cc1NC(=O)COC(=O)/C=C/c1ccc([N+](=O)[O-])cc1)oc1ccccc12	none
Cc1onc(-c2ccccc2)c1C(=O)N/N=C/c1c(F)cccc1Cl	DENV2 CPE 79
COc1ccc(NC(=O)Nc2ccc3c(c2)C(=O)N([C@@H](C)CO)C[C@@H](C)[C@@H](CN(C)Cc2ccc(C(F)(F)F)cc2)O3)cc1	SIRT5 inh 19.8
COC(=O)c1c(NC(=O)c2ccoc2C)sc(C)c1C	none (no result: E-selectin induc)
CC(C)C(=O)Nc1ncc(Cc2ccccc2Cl)s1	none
COc1ccc(CN(C)C[C@H]2Oc3ccc(NC(=O)CCCCCC(=O)Nc4ccccc4N)cc3CC(=O)N([C@H](C)CO)C[C@H]2C)cc1	none (no result: SIRT5 inh)
COc1cccc(C=Nc2ccc3c(c2)CCC3)c1O	none
Cc1ccc(CNC(=O)C2CCCN(c3nc4ccsc4c(=O)s3)C2)cc1 (centres undefined)	SIRT5 inh 18.1 (no result: E-selectin induc)
C[C@@H]1CN([C@H](C)CO)C(=O)c2cc(NS(=O)(=O)c3ccccc3)ccc2O[C@@H](C)CCCCO[C@H]1CN(C)Cc1ccccc1	none
C[C@H]1CN([C@@H](C)CO)C(=O)Cc2cc(NC(=O)CCC(F)(F)F)ccc2O[C@H]1CN(C)S(=O)(=O)c1ccc(F)cc1	none
COc1ccc(C#Cc2ccc([C@@H]3[C@H]4CN(C(=O)NC(C)C)CC(=O)N4[C@H]3CO)cc2)cc1	none
CO[C@H]1CN(C)C(=O)c2ccc(NC(=O)NC(C)C)cc2OC[C@H](C)N(Cc2ccc(-c3ccccn3)cc2)C[C@H]1C	DENV2 CPE 68 (no result: SIRT5 inh)
OCCNc1nc(-c2ccccc2)nc2ccccc12	none
COc1ccc(S(=O)(=O)Nc2ccc3c(c2)C(=O)N([C@H](C)CO)C[C@H](C)[C@@H](CN(C)Cc2ccncc2)OCCCC[C@H](C)O3)cc1	none
CO[C@@H]1CN(C)C(=O)c2ccc(NS(C)(=O)=O)cc2OC[C@H](C)N(Cc2nccs2)C[C@@H]1C	DENV2 CPE 71.8
Cc1c(C)c2c(OCC(=O)N3CCC(O)CC3)cc3c(c2oc1=O)CCC(C)(C)O3	DENV2 CPE 46.6 (no result: SIRT5 inh, E-selectin induc)
O=C(O)COc1ccccc1-c1nc(-c2ccccc2)c(-c2ccccc2)[nH]1	none (no result: E-selectin induc)
CC(=O)c1cccc(NC(=O)c2ccc3c(c2)OCO3)c1	none
CO[C@@H]1CN(C)C(=O)c2cc(NC(=O)c3ccccc3)ccc2OC[C@@H](C)NC[C@@H]1C	none
C[C@H]1CN([C@@H](C)CO)C(=O)Cc2cc(NC(=O)Nc3ccc(C(F)(F)F)cc3)ccc2O[C@@H]1CN(C)S(=O)(=O)c1ccccc1	none
Cc1ccccc1NC(=O)c1ccccc1N(C)S(=O)(=O)c1ccccc1	none (no result: E-selectin induc)
O=C(c1ccc(F)cc1)N1CC(=O)N2[C@H](C1)[C@H](c1ccc(-c3ccccc3F)cc1)[C@@H]2CO	DENV2 CPE 25.8
O=C(N/N=C/c1cccc2ccccc12)c1cccs1	SIRT5 inh 18
Cc1ccc(CNC(=O)C(=O)NCC2OCCN2C(=O)c2cccs2)cc1 (centres undefined)	none
